In brackets after ≈: the same amount, converted by molar mass. Activity calls are given as the source filed them. No cut-off for these calls is given here.
What was measured:
[1] = tested on: Staphylococcus aureus; experiment: Antibacterial activity against Staphylococcus aureus NRRL B 313 at 50 mg/ml after 24 hrs by agar diffusion test; assay type: functional
Outline: (§1)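 Agar diffusion: bacteria grown 24 h at 37 °C on nutrient agar. Wells in the agar are filled with […] of compound solution in DMSO at various concentrations. The diameter of the clear zone around the application point is measured. Bracketed values give the lowest concentration (mg/ml) that produces a zone >11 mm. A first screen is run at 50 mg/ml.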

[2] = tested on: Bacillus cereus; experiment: Antibacterial activity against Bacillus cereus ATCC 11778 at 2 mg/ml after 24 hrs by agar diffusion test; assay type: functional, organism-based
Outline: (§2)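 Agar diffusion: wells in agar filled with […] DMSO solution of compound at various concentrations; diameter of clear zone around application point measured. Bacteria grown 24 h at 37 °C on nutrient agar. Compounds first screened at 50 mg/ml; those active then tested at lower concentrations. Bracketed value = lowest concentration (mg/ml) giving zone >11 mm, reported only if activity retained at ≤1.25 mg/ml.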

[3] = tested on: Bacillus subtilis; experiment: Antibacterial activity against Bacillus subtilis ATCC 6633 at 2 mg/ml after 24 hrs by agar diffusion test; assay type: functional, organism-based; outline: as §2
[4] = tested on: Acinetobacter johnsonii; experiment: Antibacterial activity against Acinetobacter johnsonii ATCC 17909 at 50 mg/ml after 24 hrs by agar diffusion test; assay type: functional; outline: as §2
[5] = tested on: Bacillus mycoides; experiment: Antibacterial activity against Bacillus mycoides DSMZ 274 at 2 mg/ml after 24 hrs by agar diffusion test; assay type: functional, organism-based; outline: as §2
[6] = tested on: Acinetobacter johnsonii; experiment: Antibacterial activity against Acinetobacter johnsonii ATCC 17909 at 2 mg/ml after 24 hrs by agar diffusion test; assay type: functional; outline: as §2
[7] = tested on: Micrococcus luteus; experiment: Antibacterial activity against Sarcina lutea ATCC 9341 at 50 mg/ml after 24 hrs by agar diffusion test; assay type: functional; outline: as §1
[8] = tested on: Micrococcus luteus; experiment: Antibacterial activity against Sarcina lutea ATCC 9341 at 2 mg/ml after 24 hrs by agar diffusion test; assay type: functional, organism-based; outline: as §2
[9] = tested on: Bacillus subtilis; experiment: Antibacterial activity against Bacillus subtilis ATCC 6633 at 50 mg/ml after 24 hrs by agar diffusion test; assay type: functional; outline: as §2
[10] = tested on: Bacillus cereus; experiment: Antibacterial activity against Bacillus cereus ATCC 11778 at 50 mg/ml after 24 hrs by agar diffusion test; assay type: functional; outline: as §2
[11] = tested on: Escherichia coli; experiment: Antibacterial activity against Escherichia coli ATCC 8739 at 50 mg/ml after 24 hrs by agar diffusion test; assay type: functional; outline: as §2
[12] = tested on: Priestia megaterium; experiment: Antibacterial activity against Bacillus megaterium NRRL 1353895 at 50 mg/ml after 24 hrs by agar diffusion test; assay type: functional; outline: as §2
[13] = tested on: Staphylococcus aureus; experiment: Antibacterial activity against Staphylococcus aureus NRRL B 313 at 2 mg/ml after 24 hrs by agar diffusion test; assay type: functional, organism-based; outline: as §1
[14] = tested on: Bacillus; experiment: Antibacterial activity against Bacillus idosus B 241 at 2 mg/ml after 24 hrs by agar diffusion test; assay type: functional, organism-based; outline: as §2
[15] = tested on: Penicillium chrysogenum; experiment: Antifungal activity against Penicillium chrysogenum CECT 2802 at 50 mg/ml after 72 hrs by agar diffusion test; assay type: functional
Outline: (§3)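 Agar diffusion: yeasts grown on yeast peptone dextrose agar and fungi on potato dextrose agar. Wells are filled with […] of compound solution in DMSO at various concentrations, and the clear-zone diameter is measured. Bracketed values give the lowest concentration (mg/ml) that produces a zone >11 mm. A first screen is run at 50 mg/ml.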

[16] = tested on: Candida tropicalis; experiment: Antifungal activity against Candida tropicalis ATCC 20336 at 50 mg/ml after 72 hrs by agar diffusion test; assay type: functional; outline: as §3
[17] = tested on: Candida tropicalis; experiment: Antifungal activity against Candida tropicalis ATCC 20336 at 2 mg/ml after 72 hrs by agar diffusion test; assay type: functional, organism-based; outline: as §3
[18] = tested on: Escherichia coli; experiment: Antibacterial activity against Escherichia coli ATCC 8739 at 2 mg/ml after 24 hrs by agar diffusion test; assay type: functional, organism-based; outline: as §2
[19] = tested on: Saccharomyces cerevisiae; experiment: Antifungal activity against Saccharomyces cerevisiae ATCC 9763 at 50 mg/ml after 72 hrs by agar diffusion test; assay type: functional; outline: as §3
[20] = tested on: Micrococcus luteus; experiment: Antibacterial activity against Micrococcus luteus ATCC 9631 at 2 mg/ml after 24 hrs by agar diffusion test; assay type: functional, organism-based; outline: as §2
[21] = tested on: Mycobacterium tuberculosis; experiment: Antimycobacterial activity against Mycobacterium tuberculosis H37Rv after 45 days; assay type: functional
Outline: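 Canetti proportion method. Compound in DMSO is added to Löwenstein–Jensen egg medium before coagulation (30 min, 85 °C), tested at three levels plus a lower one where needed. Tubes are inoculated with H37Rv at 10⁵ cells/ml and incubated 45 days at 37 °C. Colony counts versus drug-free control give percentage inhibition.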

[22] = tested on: Bacillus mycoides; experiment: Antibacterial activity against Bacillus mycoides DSMZ 274 at 50 mg/ml after 24 hrs by agar diffusion test; assay type: functional; outline: as §2
[23] = tested on: Bacillus; experiment: Antibacterial activity against Bacillus idosus B 241 at 50 mg/ml after 24 hrs by agar diffusion test; assay type: functional; outline: as §2
[24] = tested on: Micrococcus luteus; experiment: Antibacterial activity against Micrococcus luteus ATCC 9631 at 50 mg/ml after 24 hrs by agar diffusion test; assay type: functional; outline: as §2
[25] = tested on: Saccharomyces cerevisiae; experiment: Antifungal activity against Saccharomyces cerevisiae ATCC 9763 at 2 mg/ml after 72 hrs by agar diffusion test; assay type: functional, organism-based; outline: as §3
[26] = tested on: Priestia megaterium; experiment: Antibacterial activity against Bacillus megaterium NRRL 1353895 at 2 mg/ml after 24 hrs by agar diffusion test; assay type: functional, organism-based; outline: as §2
[27] = tested on: Penicillium chrysogenum; experiment: Antifungal activity against Penicillium chrysogenum CECT 2802 at 2 mg/ml after 72 hrs by agar diffusion test; assay type: functional, organism-based; outline: as §3
[28] = tested on: Mycobacterium tuberculosis; experiment: Ratio of ethambutol dihydrochloride MIC to compound MIC for Mycobacterium tuberculosis H37Rv; assay type: functional
[29] = tested on: HEK-293T; experiment: Cytotoxicity against human HEK293T cells after 72 hrs by MTT assay; assay type: cell-based
Outline: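 293T cells in RPMI-1640 with 10% heat-inactivated FCS and 2 mM L-glutamine, 37 °C, 5% CO2. Cells seeded at 3.5 × 10⁵ cells/ml, grown 24 h, then exposed 72 h to DMSO-diluted compounds (final solvent ≤0.5%), ≥8 wells per concentration. MTT added 4 h, formazan dissolved in 5% HCOOH/2-propanol, absorbance read at 580 nm. IC50 obtained by sigmoidal nonlinear regression against untreated control.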

[30] = Solubility of the compound in deionized water; assay type: physicochemical
[31] = Selectivity index, ratio of IC50 for human HEK293T cells to MIC for Mycobacterium tuberculosis H37Rv; assay type: functional, HEK-293T

| SMILES | diameter of the inhibition zone (DIZ) [1] | diameter of the inhibition zone (DIZ) [4] | diameter of the inhibition zone (DIZ) [7] | diameter of the inhibition zone (DIZ) [9] | diameter of the inhibition zone (DIZ) [10] | diameter of the inhibition zone (DIZ) [12] | diameter of the inhibition zone (DIZ) [15] | diameter of the inhibition zone (DIZ) [16] | diameter of the inhibition zone (DIZ) [19] | MIC [21] [µM] | diameter of the inhibition zone (DIZ) [22] | diameter of the inhibition zone (DIZ) [23] | diameter of the inhibition zone (DIZ) [24] | other results |
| --- | --- | --- | --- | --- | --- | --- | --- | --- | --- | --- | --- | --- | --- | --- |
| CC[C@H](CO)N1C(=O)c2ccccc2C1=O | inactive | inactive | inactive | inactive | inactive | inactive | inactive | inactive | inactive | > 22.8 | inactive | inactive | inactive | diameter of the inhibition zone (DIZ) [2]: inactive; diameter of the inhibition zone (DIZ) [3]: inactive; diameter of the inhibition zone (DIZ) [5]: inactive; diameter of the inhibition zone (DIZ) [6]: inactive; diameter of the inhibition zone (DIZ) [8]: inactive; zone of inhibition at 50000 µg/mL ([11]; ATCC 8739, 24 h, read-out: DIZ): 11 mm; diameter of the inhibition zone (DIZ) [13]: inactive; diameter of the inhibition zone (DIZ) [14]: inactive; diameter of the inhibition zone (DIZ) [17]: inactive; diameter of the inhibition zone (DIZ) [18]: inactive; diameter of the inhibition zone (DIZ) [20]: inactive; diameter of the inhibition zone (DIZ) [25]: inactive; diameter of the inhibition zone (DIZ) [26]: inactive; diameter of the inhibition zone (DIZ) [27]: inactive |
| CC[C@H](CO)NC(=O)c1ccccc1C(=O)N[C@H](CC)CO | inactive | inactive | inactive | inactive | inactive | inactive | inactive | inactive | inactive | 0.65 (≈ 0.2 µg/mL) | inactive | inactive | inactive | Ratio [28]: 5; IC50 [29]: 244 µM; solubility [30]: 46 mg/mL (≈ 149 mM); Selectivity Index [31]: 375.4; diameter of the inhibition zone (DIZ) [11]: inactive |

— ChEMBL document CHEMBL1932986, “Synthesis and in vitro antimycobacterial activity of compounds derived from (R)- and (S)-2-amino-1-butanol - The crucial role of the configuration” (Eur J Med Chem, 2012)
